Test results taken from ChEMBL document CHEMBL1800010, “Design, synthesis, and pharmacological activity of nonallergenic pyrazolone-type antipyretic analgesics” (J Med Chem, 2010).
Calls of active or inactive are those of the source.

Legend:
Rattus norvegicus [1] = assay: Antinociceptive activity in rat assessed as suppression of carrageenan-induced nociception in right hind paw at 2 mg/kg, po measured after 1 hr; assay type: functional, organism-based; set-up: dose 2 mg/kg
In short: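 Rat Randall-Selitto paw pressure test. Hyperalgesia induced by intraplantar injection of 0.1 mL carrageenin (10 mg/mL) into the right hindpaw. Drug given orally immediately after. Pressure applied at 16 g/s with a 250 g cutoff; threshold taken at squeaking/struggling. Baseline is the mean of the last four stable readings. Expressed as % of control threshold; mean ± SEM, n=4 rats.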

Rattus norvegicus [2] = assay: Antipyretic activity against IL-1beta-induced hyperthermia in rat assessed as change in rectal temperature at 100 mg/kg, po measured after 2 hrs
Rattus norvegicus [3] = species on record: Rattus norvegicus; assay: Antipyretic activity against IL-1beta-induced hyperthermia in rat assessed as change in rectal temperature measured after 2 hrs; assay type: functional, organism-based
In short: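 Rats fitted with a guide cannula into the lateral ventricle. Fever induced by icv IL-1β (200 units/rat) in PBS pH 7.5. Compound given orally immediately after IL-1β at 10-100 mg/kg. Rectal temperature read by thermoelectric probe at 7 cm depth, after 3 days of adaptation, at 2 h intervals. ΔT_rec = T − T₀. Mean ± SEM, four rats.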

Rattus norvegicus [4] = assay: Antinociceptive activity in rat assessed as suppression of carrageenan-induced nociception in right hind paw at 100 mg/kg, po measured after 1 hr; assay type: functional, organism-based; set-up: dose 100 mg/kg
In short: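 Randall–Selitto paw pressure test in rats. Hyperalgesia induced by intraplantar injection of 0.1 mL carrageenin (10 mg/mL) into the right hindpaw, with oral dosing immediately afterward. Pressure rose at 16 g/s to squeak or struggle, cutoff 250 g. Baseline was the mean of the last four stable of 6-8 readings. Results given as % of baseline threshold, mean ± SEM, n=4.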

Liver microsomes [5] = assay: Metabolic stability in rat liver microsomes assessed as norantipyrine formation per mg of protein after 20 mins by HPLC analysis; assay type: ADME, Microsome
In short: (§1)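 Rat liver microsomes prepared by 9000g then 105000g centrifugation in 1.15% KCl, protein by Lowry. Incubation: 2 μmol substrate, 10 μmol NADPH, Na2S2O5 and microsomes (2-2.5 mg protein) in 2 mL 0.1 M K/Na phosphate, pH 7.4, 37 °C, 20 min. Stopped with TCA. Metabolites measured by C18 HPLC at 254 nm against authentic standards.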

Rattus norvegicus [6] = assay: Drug excretion in rat urine assessed as hydroxymethylpyrine formation at 100 mg/kg, po measured after 24 hrs by HPLC analysis; assay type: ADME, organism-based; set-up: dose 100 mg/kg, route oral; details: in vivo
In short: (§2)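 Single oral dose of 100 mg/kg to rats, with urine collected for 24 h. 1 mL urine was incubated with β-glucuronidase/sulphatase and Na2S2O5 in 0.1 M acetate, pH 4.5, at 37 °C for 24 h. Phenacetin internal standard added, then chloroform/methanol 9:1 extraction. Analyzed by C18 HPLC (acetate pH 6.6/acetonitrile 85:15, 254 nm) against authentic standards. Mean ± SEM, n=4.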

Rattus norvegicus [7] = assay: Drug excretion in rat urine assessed as norantipyrine formation at 100 mg/kg, po measured after 24 hrs by HPLC analysis; assay type: ADME, organism-based; set-up: dose 100 mg/kg, route oral; details: in vivo; in short: as §2
Cavia porcellus = species on record: Cavia porcellus; assay: Antigenicity in guinea pig assessed as erythema in abdomen id measured after 24 hrs by skin reaction assay; details: in vivo, other
Rattus norvegicus [8] = assay: Drug excretion in rat urine assessed as norantipyrine formation at 100 mg/kg, po measured after 24 hrs by HPLC analysis; details: in vivo, BLD = below limit of detection
Rattus norvegicus [9] = assay: Antipyretic activity against IL-1beta-induced hyperthermia in rat assessed as change in rectal temperature at 50 mg/kg, po measured after 2 hrs
Liver microsomes [10] = assay: Metabolic stability in rat liver microsomes assessed as increase in […] products after 20 mins by HPLC analysis; assay type: ADME, Microsome; in short: as §1
Liver microsomes [11] = assay: Metabolic stability in rat liver microsomes assessed as hydroxymethylpyrine formation per mg of protein after 20 mins by HPLC analysis; assay type: ADME, Microsome; in short: as §1
Liver microsomes [12] = assay: Metabolic stability in rat liver microsomes assessed as hydroxyantipyrine formation per mg of protein after 20 mins by HPLC analysis; assay type: ADME, Microsome; in short: as §1
Rattus norvegicus [13] = assay: Drug excretion in rat urine assessed as hydroxyantipyrine formation at 100 mg/kg, po measured after 24 hrs by HPLC analysis; assay type: ADME, organism-based; set-up: dose 100 mg/kg, route oral; details: in vivo; in short: as §2
[14] = Drug excretion in rat urine at 100 mg/kg, po measured after 24 hrs by HPLC analysis; assay type: ADME, organism-based; set-up: dose 100 mg/kg, route oral; details: read-out: Activity; in short: as §2

Row | SMILES | Activity (Rattus norvegicus [1]) | Activity (Rattus norvegicus [2]) | Activity (Rattus norvegicus [3]) | Activity (Rattus norvegicus [4]) | Activity (Liver microsomes [5]) | Activity (Rattus norvegicus [6]; BLD = below limit of detection) | Activity (Rattus norvegicus [7]; BLD = below limit of detection) | Activity (Cavia porcellus) | Activity (Rattus norvegicus [8]) | Activity (Rattus norvegicus [9]) | Stability (Liver microsomes [10]) | Activity (Liver microsomes [11]) | Activity (Liver microsomes [12]) | Activity (Rattus norvegicus [6]) | Activity (Rattus norvegicus [7]) | Activity (Rattus norvegicus [13]) | dose excreted at 24 h [14]
1 | COc1ccc2c(c1)c(CC(=O)O)c(C)n2C(=O)c1ccc(Cl)cc1 | Active |  |  |  |  |  |  |  |  |  |  |  |  |  |  |  | 
2 | Cc1cccc(Nc2ccccc2C(=O)O)c1C |  | Active |  |  |  |  |  |  |  |  |  |  |  |  |  |  | 
3 | Cc1cc(=O)n(-c2ccccc2)n1C(C)(C)C |  |  | Dose-dependent effect | Active | < 0.1 nmol | BLD | BLD | Non-toxic | BLD | Active |  |  |  |  |  |  | 
4 | Cc1cc(=O)n(-c2ccccc2)n1-c1ccccc1 |  |  | Dose-dependent effect | Active | < 0.1 nmol | BLD | BLD | Non-toxic | BLD | Active |  |  |  |  |  |  | 
5 | Cc1cc(=O)n(-c2ccccc2)n1CC(F)(F)F |  |  | Dose-dependent effect | Active | < 0.1 nmol | BLD | BLD | Non-toxic | BLD | Active |  |  |  |  |  |  | 
6 | Cc1cc(=O)n(-c2ccccc2)n1C [ANTIPYRINE] |  | Active |  | Active | 27 nmol |  |  | Toxic |  |  | Unstable | 40 nmol | 40 nmol | 2% | 2% | 2% | 2%
